Calls of active or inactive are those of the source. No cut-off for these calls is given here.

For assay [1], the system named is Trypanosoma vivax. Kind of assay: Antitrypanosomal activity against bloodstream Trypanosoma vivax STIB 719/ ILRAD 560 infected in Fulani Zebu cattle assessed as reduction in parasitemia at 10 mg/kg, IM administered twice daily and measured after for 100 days. The assay is classed as functional, organism-based. Particulars: time 100.0 day. Summed up: (§1)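 Female Fulani Zebu cattle infected with the named strain received 10 mg/kg of the free base by IM injection. The vehicle was Kolliphor EL, N-methyl pyrrolidone, 2-pyrrolidone and 11% water. Dosing was once or twice 15 h apart. Saline vehicle controls got 0.2 mL/kg twice, 15 h apart. Animals were followed for 100 days after treatment to score cure.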

Assay [2] deals with Trypanosoma congolense. Kind of assay: Antitrypanosomal activity against bloodstream Trypanosoma congolense IL3000 infected in NMRI mouse assessed as reduction in parasitemia at 10 mg/kg, sc administered once daily for 4 days. The format is functional. On the set-up: scale not given: the % may be the effect or the level left.
Assay [3] deals with Trypanosoma congolense. Kind of assay: Antitrypanosomal activity against bloodstream Trypanosoma congolense IL3000 infected in Fulani Zebu cattle assessed as reduction in parasitemia at 10 mg/kg, IM administered as single dose monitered for 100 days. Particulars: time 100.0 day. The assay is classed as functional, organism-based. Summed up:
as §1

In assay [4] the test system is Trypanosoma vivax. Kind of assay: Antitrypanosomal activity against bloodstream Trypanosoma vivax STIB 719/ ILRAD 560 infected in NMRI mouse assessed as reduction in parasitemia at 10 mg/kg, sc administered for 2 days. The format is functional. Also noted: scale not given: the % may be the effect or the level left. The settings on record: time 2 day.
Assay [5] deals with Trypanosoma vivax. Kind of assay: Antitrypanosomal activity against bloodstream Trypanosoma vivax STIB 719/ ILRAD 560 infected in Fulani Zebu cattle assessed as reduction in parasitemia at 10 mg/kg, IM administered as single dose monitered for 100 days. The assay is classed as functional, organism-based. Particulars: time 100.0 day. Summed up: as §1
Assay [6] concerns Trypanosoma vivax. Kind of assay: Antitrypanosomal activity against bloodstream Trypanosoma vivax STIB 719/ ILRAD 560 infected in NMRI mouse assessed as reduction in parasitemia at 3 mg/kg, sc administered for 4 days. The format is functional. On the set-up: scale not given: the % may be the effect or the level left. The settings on record: time 4 day.
The test system of assay [7] is Trypanosoma vivax. Kind of assay: Antitrypanosomal activity against bloodstream Trypanosoma vivax STIB 719/ ILRAD 560 infected in Fulani Zebu cattle assessed as reduction in parasitemia at 10 mg/kg, IM administered twice daily and measured after 4 days. The format is functional, organism-based. The settings on record: time 4.0 day.
The subject of assay [8] is Trypanosoma vivax. Kind of assay: Antitrypanosomal activity against bloodstream Trypanosoma vivax STIB 719/ ILRAD 560 infected in NMRI mouse assessed as reduction in parasitemia at 10 mg/kg, sc administered for 4 days. The assay is classed as functional. Also noted: scale not given: the % may be the effect or the level left.
The test system of assay [9] is Trypanosoma congolense. Kind of assay: Antitrypanosomal activity against bloodstream Trypanosoma congolense IL3000 infected in NMRI mouse assessed as reduction in parasitemia at 10 to 100 ng/ml administered via sc implanted ALZET osmotic pumps for 48 hrs. The settings on record: dose 10-100 ng/ml. The assay is classed as functional, organism-based.
The subject of assay [10] is Trypanosoma congolense. Kind of assay: Antitrypanosomal activity against bloodstream Trypanosoma congolense KONT 2/133 infected in Friesian-Holstein calf assessed as reduction in parasitemia at 5 mg/kg, sc BID and measured after 3 days. The format is functional, organism-based. The settings on record: time 3.0 day.
The subject of assay [11] is Trypanosoma brucei brucei. Kind of assay: Antitrypanosomal activity against bloodstream Trypanosoma brucei brucei infected in NMRI mouse assessed as parasite growth inhibition at 3 mg/kg, po BID for 4 days. The format is functional. Also noted: scale not given: the % may be the effect or the level left. The settings on record: time 4 day.
The subject of assay [12] is Trypanosoma vivax. Kind of assay: Antitrypanosomal activity against bloodstream Trypanosoma vivax STIB 719/ ILRAD 560 infected in NMRI mouse assessed as reduction in parasitemia at 3 mg/kg, sc QD for 4 days and measured twice a week for 21 days. On the set-up: scale not given: the % may be the effect or the level left. The settings on record: time 21 day.
In assay [13] the test system is Trypanosoma vivax. Kind of assay: Antitrypanosomal activity against bloodstream Trypanosoma vivax STIB 719/ ILRAD 560 infected in NMRI mouse assessed as reduction in parasitemia at 30 mg/kg, sc administered as single dose and measured twice a week for 21 days. The format is functional. Particulars: time 21 day. On the set-up: scale not given: the % may be the effect or the level left.

For assay [14], the system named is Trypanosoma vivax. Kind of assay: Antitrypanosomal activity against bloodstream Trypanosoma vivax STIB 719/ ILRAD 560 infected in NMRI mouse assessed as reduction in parasitemia at 10 mg/kg, sc BID for 4 days and measured twice a week for 21 days. Also noted: scale not given: the % may be the effect or the level left. The assay is classed as functional. Particulars: time 21 day.

Assay [15] has as its system Trypanosoma congolense. Kind of assay: Antitrypanosomal activity against bloodstream Trypanosoma congolense IL3000 infected in NMRI mouse assessed as reduction in parasitemia at 3 mg/kg, sc administered for 4 days. Particulars: time 4 day. The format is functional. On the set-up: scale not given: the % may be the effect or the level left.

Regarding `CC(C)CS(=O)(=O)N[C@H]1CC[C@H](Nc2nc(N)c(C(=O)c3c(F)cc(CN(C)C)cc3F)s2)CC1`, the outcome in the assay on Trypanosoma vivax [1], in the assay on Trypanosoma congolense [3], with Trypanosoma vivax [5] and with Trypanosoma vivax [7] was inactive. The Activity with Trypanosoma congolense [2] (time 4 day), in the assay with Trypanosoma vivax [4], in the assay with Trypanosoma vivax [6] and in the assay on Trypanosoma vivax [8] (time 4 day) was 100% each time. Besides, the result in the assay with Trypanosoma congolense [9] was Active.
For `CC(C)CS(=O)(=O)N[C@H]1CC[C@H](Nc2nc(N)c(C(=O)c3c(F)cccc3F)s2)CC1`, in the assay with Trypanosoma congolense [10], the result was Active. Also, the Activity (in assay [11]; with Trypanosoma vivax [12]; in the assay with Trypanosoma vivax [13]; in the assay on Trypanosoma vivax [14]) was 100% throughout.
In the case of `CC(C)CS(=O)(=O)N[C@H]1CC[C@H](Nc2nc(N)c(C(=O)c3c(F)cc(CN4CCN(C)CC4)cc3F)s2)CC1`, the result in the assay with Trypanosoma vivax [8] (time 4.0 day) was inactive.
As for `CC(C)CS(=O)(=O)N[C@H]1CC[C@H](Nc2nc(N)c(C(=O)c3c(F)cc(CN4CCOCC4)cc3F)s2)CC1`, the outcome in the assay on Trypanosoma congolense [2] (time 4.0 day) and in the assay on Trypanosoma vivax [8] (time 4.0 day) was inactive.
Turning to `CC(C)CS(=O)(=O)N[C@H]1CC[C@H](Nc2nc(N)c(C(=O)c3c(F)cc(CN4CCCC4)cc3F)s2)CC1.Cl`, the Activity with Trypanosoma vivax [8] (time 4 day) was found to be 100%.
For `CNCc1cc(F)c(C(=O)c2sc(N[C@H]3CC[C@H](NS(=O)(=O)CC(C)C)CC3)nc2N)c(F)c1.Cl`, the Activity in the assay on Trypanosoma congolense [2] (time 4 day) and with Trypanosoma vivax [8] (time 4 day) was 100% each time.
For `CC(C)CS(=O)(=O)N[C@H]1CC[C@H](Nc2nc(N)c(C(=O)c3c(Cl)cccc3Cl)s2)CC1`, the Activity with Trypanosoma congolense [15] and in the assay with Trypanosoma vivax [6] was 100% each time.

(Values after ChEMBL document CHEMBL5046314, “Repositioning of a Diaminothiazole Series Confirmed to Target the Cyclin-Dependent Kinase CRK12 for Use in the Treatment of African Animal Trypanosomiasis” (J Med Chem, 2022).)
